Data from PMC10448036 (International Journal for Parasitology: Drugs and Drug …, 2023).
Like-named read-outs stand apart in the source and are kept apart here. Marks after values point to notes of the source that are not given here.

Experiments:
[1] = test system: susceptible H. contortus; settings: single dose, sheep, absence of resistance, cited from earlier work
[2] = test system: P-gp; settings: ref Lespine et al., 2006; cited from earlier work
[3] = test system: H. contortus population; settings: SUL experimental farm, ref Castells, personal communication; cited from earlier work
[4] = test system: gastrointestinal nematodes; settings: cattle, ref Leathwick and Miller (2013), cited from earlier work
[5] = Adverse events / tolerability; assay type: in vivo; settings: lambs, sc and oral treatments
[6] = test system: Nematodirus spp., Oesphagostomum spp. and Trichuris ovis; test: Adult nematode counts at necropsy; assay type: in vivo; settings: 13 days post-treatment, sc and oral, lambs n = 2 per group
Outline: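 Naturally parasitized lambs, ranked by epg and split into groups of 10, were dosed on day 0 by individual weight with two test compounds, alone or combined. The first was given at 5 mg/kg sc or 10 mg/kg oral, the second at 0.2 mg/kg sc or oral. An untreated control group was kept. At 13 and 28 days post-treatment, two random animals per group were killed by captive bolt and exsanguinated.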

[7] = test system: multiple resistant gastrointestinal nematodes (mainly H. contortus); test: Faecal egg count reduction test; assay type: in vivo, lambs; settings: for Nematode egg counts (mean): arithmetic mean; for Efficacy (%) [CI] (FECRT): 95% CI, Coles et al. (1992) formula
[8] = test system: Haemoncus spp.; test: L3 from pooled faecal cultures, by genus; assay type: in vivo, lambs
[9] = Plasma disposition kinetics; assay type: in vivo, lambs; settings: for AUC0-LOQ / AUC0-∞: closantel in plasma, lambs
[10] = test system: Other genera (Trichostrongylus spp.; Teladorsagia spp. and Oesophagostomum spp.); test: L3 from pooled faecal cultures, by genus; assay type: in vivo, lambs
Outline: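 Naturally parasitized lambs (groups of 10) were dosed by weight on day 0 with two test compounds, alone or combined: the first at 5 mg/kg sc or 10 mg/kg oral, the second at 0.2 mg/kg sc or oral; untreated controls were kept. Rectal faeces were counted for epg by modified McMaster. Pooled group faecal cultures at days −1, 13, 22 and 28 gave L3 typed to genus. Genus efficacy = 100×(1−T/C) on arithmetic-mean epg partitioned by each genus's L3 proportion.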

[11] = test system: breast cancer resistance protein (BCRP); settings: ref Pérez et al., 2009; cited from earlier work
[12] = most species, ref Zulalian et al., 1994; cited from earlier work
[13] = test system: plasma proteins; settings: ref Mohammed Ali and Bogan, 1987; Hennessy, 1993; cited from earlier work
[14] = ref Hennessy and Ali, 1997; cited from earlier work
[15] = Day 2 post-treatment, oral (CLO 10 mg/kg, MXD 0.2 mg/kg)
[16] = Day 2 post-treatment, subcutaneous (CLO 5 mg/kg, MXD 0.2 mg/kg)
[17] = Day 6 post-treatment, oral (CLO 10 mg/kg, MXD 0.2 mg/kg)
[18] = Day 6 post-treatment, subcutaneous (CLO 5 mg/kg, MXD 0.2 mg/kg)
[19] = Day 10 post-treatment, oral (CLO 10 mg/kg, MXD 0.2 mg/kg)
[20] = Day 13 post-treatment, oral (CLO 10 mg/kg, MXD 0.2 mg/kg)
[21] = Day 13 post-treatment, subcutaneous (CLO 5 mg/kg, MXD 0.2 mg/kg)
[22] = Day 22 post-treatment, oral (CLO 10 mg/kg, MXD 0.2 mg/kg)
[23] = Day 22 post-treatment, subcutaneous (CLO 5 mg/kg, MXD 0.2 mg/kg)
[24] = Day 28 post-treatment, oral (CLO 10 mg/kg, MXD 0.2 mg/kg)
[25] = Day 28 post-treatment, subcutaneous (CLO 5 mg/kg, MXD 0.2 mg/kg)
[26] = 22 days post-treatment, subcutaneous
[27] = 28 days post-treatment, subcutaneous
[28] = CLO co-administered with MXD by the sc route vs CLO alone, P < 0.05
[29] = CLO 10 mg/kg oral alone (CLOoral)

| SMILES | Efficacies of single dose [3] | Adverse events [5] | Fate of Nematodirus spp., Oesphagostomum spp. and Trichuris ovis [6] | Nematode egg counts (mean) [7, 15] | Nematode egg counts (mean) [7, 16] | Nematode egg counts (mean) [7, 17] | Nematode egg counts (mean) [7, 18] | Nematode egg counts (mean) [7, 19] | Efficacy (%) [CI] (FECRT) [7, 20] | Nematode egg counts (mean) [7, 20] | Efficacy (%) [CI] (FECRT) [7, 21] | Nematode egg counts (mean) [7, 21] | Efficacy (%) [CI] (FECRT) [7, 22] | Nematode egg counts (mean) [7, 22] | Efficacy (%) [CI] (FECRT) [7, 23] | Nematode egg counts (mean) [7, 23] | Efficacy (%) [CI] (FECRT) [7, 24] | Nematode egg counts (mean) [7, 24] | Efficacy (%) [CI] (FECRT) [7, 25] | Nematode egg counts (mean) [7, 25] | further results |
| --- | --- | --- | --- | --- | --- | --- | --- | --- | --- | --- | --- | --- | --- | --- | --- | --- | --- | --- | --- | --- | --- |
| CO/N=C1\C[C@]2(C[C@@H]3C[C@@H](C/C=C(\C)C[C@@H](C)/C=C/C=C4\CO[C@@H]5[C@H](O)C(C)=C[C@@H](C(=O)O3)[C@]45O)O2)O[C@H](/C(C)=C/C(C)C)[C@H]1C [MXD, moxidectin] | above 85% | No adverse events were observed | efficiently eliminated | 240 ^ab epg | 150 ^ab epg | 340 ^ab epg | 250^a epg | 530 ^bc epg | 80 [62–89] % | 1140 ^b epg | 92 [85–96] % | 430 ^b epg | 82 [53–93] % | 888 ^b epg | 80 [61–90] % | 975 ^b epg | 61 [6–84] % | 1525 epg | 74 [38–89] % | 1013 epg | Protection against reinfection up to ([1]; ref Kerboeuf et al., 1995): ≤ 35 days; Interaction with mammalian P-gp [2]: much weaker compared with ivermectin; Efficacy ([4]; oral treatment): 91.1%; Efficacy ([4]; sc injection): 55.5%; Efficacy (%) ([8]; 13 days post-treatment, oral): 100%; Efficacy (%) ([8]; 22 days post-treatment, oral): 100%; Efficacy (%) [8, 26]: 100%; Efficacy (%) ([8]; 28 days post-treatment, oral): 100%; AUC0-LOQ after the oral treatment as share of that after the sc treatment ([9]; MXD 0.2 mg/kg oral vs sc): 33%; Quantified in plasma up to ([9]; post oral treatment): ≤ 25 days; Quantified in plasma up to ([9]; post sc treatment): up to 28 days; Efficacy (%) ([10]; 13 days post-treatment, oral): 0%; Efficacy (%) ([10]; 22 days post-treatment, oral): 0%; Efficacy (%) [10, 26]: 0%; Efficacy (%) ([10]; 28 days post-treatment, oral): 0%; Interaction with BCRP [11]: identified as a BCRP substrate; Dose excreted unchanged in the faeces [12]: 90% |
| Cc1cc(C(C#N)c2ccc(Cl)cc2)c(Cl)cc1NC(=O)c1cc(I)cc(I)c1O (centres unmarked) [CLO, closantel] | above 85% | No adverse events were observed | survive | 630 ^b epg | 790 ^b epg | 550 ^b epg | 530 ^b epg | 770^c epg | 84 [71–91] % | 890 ^b epg | 85 [72–92] % | 830 ^b epg | 83 [73–89] % | 850 ^b epg | 82 [67–91] % | 863 ^b epg | 66 [36–82] % | 1350 epg | 84 [57–94] % | 650 epg | Protection against reinfection up to ([1]; ref Hall et al., 1981): up to 28 days; Efficacy (FECRT) ([7]; 13 days post-treatment, drug alone, over the sc and oral treatments): 84 to 85%; Efficacy (%) ([8]; 22 days post-treatment, oral): 4%; Efficacy (%) [8, 26]: 0%; Efficacy (%) ([8]; 28 days post-treatment, oral): 9%; Efficacy (%) [8, 27]: 1%; Longer MRT after co-administration [9, 28]: 42%; Longer T½el after co-administration [9, 28]: 39%; Plasma drug exposure (AUC0-LOQ) lower after oral than after sc treatment ([9]; CLO oral 10 mg/kg vs sc 5 mg/kg, P < 0.05): 34%; AUC0-LOQ ([9]; CLO 5 mg/kg sc alone (CLOSC)): 1570 ± 419^ab μg.d/mL; AUC0-∞ ([9]; CLO 5 mg/kg sc alone (CLOSC)): 2231 ± 662^ab μg.d/mL; AUC0-LOQ [9, 29]: 1042 ± 170^c μg.d/mL; AUC0-∞ [9, 29]: 1438 ± 367^b μg.d/mL; Quantified in plasma up to ([9]; post oral treatment): up to 28 days; Quantified in plasma up to ([9]; post sc treatment): up to 28 days; Binding to plasma proteins [13]: > 99%; Efficacy (%) ([10]; 22 days post-treatment, oral): 96%; Efficacy (%) [10, 26]: 100%; Efficacy (%) [10, 27]: 99%; Biodegradation by the ruminal fluid [14]: not exposed to any significant biodegradation |
